Data: article PMC8178754 (The Journal of Cell Biology, 2021)

Experiments:
ctf3-2A cells = test: Spot assay, growth of mutant strains under chemical stress; type: cell-based, yeast; conditions: 10-fold serial dilutions, 30°C, 2 or 3 d; effects modest
How it was run: (§1)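 Strains were built by lithium acetate integration of PCR products and verified by sequencing or PCR. Cells were grown in YPD to OD600 ~1 and diluted to OD600 0.2. 10-fold serial dilutions in sterile water, 5 µl each, were spotted on YPD or YPD with hydroxyurea at indicated concentrations. Plates were incubated 2 or 3 d at 30°C, then imaged.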

[1] = system: ctf3-2A ulp2–SIM-3A double mutant cells; test: as above; type: cell-based, yeast; conditions: 10-fold serial dilutions, 30°C, 2 or 3 d
How it was run: as §1

[2] = system: cells lacking both Ulp2–kinetochore interactions (KIM-Ctf3 and SIM-SUMO); test: Growth under chemical stress, cells lacking both Ulp2–kinetochore interactions; type: cell-based, yeast; conditions: KIM-Ctf3 and SIM-SUMO interactions both absent
How it was run: as §1

[3] = system: ulp2–KIM-3A and ctf3-2A cells; test: Spot assay, growth of mutant strains under chemical stress; type: cell-based, yeast; conditions: YPD + hydroxyurea; 10-fold dilution series
How it was run: as §1

[4] = target: T1, Ctf3 complex (Ctf3, Mcm16, Mcm22) (yeast, UniProt Q12748;Q12262;P47167); test: fluorescence polarisation
[5] = target: T1, Ctf3 complex (Ctf3, Mcm16, Mcm22); test: pull-down
[6] = system: Ctf3-2A (Ctf3–R594A,K596A); test: GST pulldown with Ctf3-2A; type: binding, yeast; conditions: Fig. S2 A, 20 mM Tris, pH 8.5, 150 mM NaCl
Ctf3 = test: GST-Ulp2-KIM pulldown from yeast cell extracts, Ctf3; type: binding; conditions: immobilized GST-Ulp2-KIM as bait; anti–Protein A blot

T1 sequence (Q12748 whole entry, chain 1 of 3): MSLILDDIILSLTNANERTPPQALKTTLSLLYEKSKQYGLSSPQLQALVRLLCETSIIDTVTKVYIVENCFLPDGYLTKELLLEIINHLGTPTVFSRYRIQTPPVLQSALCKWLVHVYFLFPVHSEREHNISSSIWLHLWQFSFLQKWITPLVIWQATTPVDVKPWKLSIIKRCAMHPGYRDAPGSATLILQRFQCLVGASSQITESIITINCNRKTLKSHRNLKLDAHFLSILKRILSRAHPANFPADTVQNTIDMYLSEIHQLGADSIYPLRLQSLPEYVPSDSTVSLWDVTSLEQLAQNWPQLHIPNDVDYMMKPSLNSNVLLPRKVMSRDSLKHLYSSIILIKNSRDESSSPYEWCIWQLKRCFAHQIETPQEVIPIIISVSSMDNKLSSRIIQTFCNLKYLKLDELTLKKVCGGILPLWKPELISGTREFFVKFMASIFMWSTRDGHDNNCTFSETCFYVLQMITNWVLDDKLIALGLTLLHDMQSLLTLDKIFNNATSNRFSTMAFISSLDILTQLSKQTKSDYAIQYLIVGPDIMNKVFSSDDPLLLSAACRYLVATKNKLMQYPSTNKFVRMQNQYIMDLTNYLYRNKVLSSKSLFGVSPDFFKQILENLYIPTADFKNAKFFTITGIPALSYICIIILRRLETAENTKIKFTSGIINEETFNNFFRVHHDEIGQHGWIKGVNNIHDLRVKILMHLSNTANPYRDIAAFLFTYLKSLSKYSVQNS
T1 sequence (Q12262 whole entry, chain 2 of 3): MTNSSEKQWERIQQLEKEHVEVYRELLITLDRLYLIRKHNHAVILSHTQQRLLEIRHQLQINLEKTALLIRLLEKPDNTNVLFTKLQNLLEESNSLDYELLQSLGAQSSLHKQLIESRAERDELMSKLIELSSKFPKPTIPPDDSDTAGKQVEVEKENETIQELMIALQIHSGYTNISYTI
T1 sequence (P47167 whole entry, chain 3 of 3): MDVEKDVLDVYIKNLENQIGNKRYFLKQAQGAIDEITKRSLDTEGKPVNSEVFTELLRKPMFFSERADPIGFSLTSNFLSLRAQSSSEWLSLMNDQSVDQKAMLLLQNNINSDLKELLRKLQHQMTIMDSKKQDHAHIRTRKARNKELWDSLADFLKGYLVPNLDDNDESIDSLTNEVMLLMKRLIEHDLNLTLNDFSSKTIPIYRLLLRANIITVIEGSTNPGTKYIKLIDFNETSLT

Molecule: CCCCNC(=O)n1c(NC(=O)OC)nc2ccccc21 [benomyl]
- sensitivity of ctf3-2A cells (ctf3-2A cells): sensitizes cells to hydroxyurea and benomyl
- sensitivity of ctf3-2A ulp2–SIM-3A double mutant cells [1]: pronounced
- viability/sensitivity of cells lacking both Ulp2–kinetochore interactions [2]: Compromised viability

Molecule: NC(=O)NO [hydroxyurea]
- sensitivity of ulp2–KIM-3A and ctf3-2A cells [3]: elevated sensitivity
- sensitivity of ctf3-2A cells (ctf3-2A cells): sensitizes cells to hydroxyurea
- sensitivity of ctf3-2A ulp2–SIM-3A double mutant cells [1]: pronounced
- viability/sensitivity of cells lacking both Ulp2–kinetochore interactions [2]: much more sensitive

Molecule: DDSDVNLIGSS (FITC-AHA on the N-terminus (FITC-AHA-DDSDVNLIGSS)) [FITC-Ulp2-KIM peptide (Ulp2-927-937)]
- Kd [4]: ~900 nM

Molecule: DDSDVALIGSS [GST-Ulp2-927-937 N932A]
- binding result [5]: binds

Molecule: ADSDVNLIGSS [GST-Ulp2-KIM 1DA-1 (Ulp2-D927A)]
- binding result [5]: binds

Molecule: DDSDVNLIGSS [GST-Ulp2-927-937]
- binding result [5]: binds

B1: GST-Ulp2-KIM: GST fusion of the Ulp2 kinetochore interaction motif (KIM) (protein)
chain: MSARKRKFNSLKPLDTLNSSRASSPRSSASLPPKRYNTFRKDPKIVDHLNNASTKDFLPVLSMNSESKRQIELSDNDVDNNDEGEGVNSGCSDQDFEPLQSSPLKRHSSLKSTSNGLLFQMSNNLGNGSPEPAVASTSPNGSIISTKLNLNGQFSCVDSKTLRIYRHKAPCIMTFVSDHNHPKFSLYFQQSVIYNSQVNLLDDVELIILDKKNSFMAIILKDLKKVKMILDVNNSSININTNILIWSTASSASNKKIKSIKRFLLMSYSSSIKVEILDHKEQILERLKHLIHPISSSSPSLNMERAINSTKNAFDSLRLKKTKLSTNDDESPQIHTHFLSNKPHGLQSLTKRTRIASLGKKEHSISVPKSNISPSDFYNTNGTETLQSHAVSQLRRSNRFKDVSDPANSNSNSEFDDATTEFETPELFKPSLCYKFNDGSSYTITNQDFKCLFNKDWVNDSILDFFTKFYIESSIEKSIIKREQVHLMSSFFYTKLISNPADYYSNVKKWVNNTDLFSKKYVVIPINISYHWFSCIITNLDAILDFHQNKDKNDAINSDEISINNPLVNILTFDSLRQTHSREIDPIKEFLISYALDKYSIQLDKTQIKMKTCPVPQQPNMSDCGVHVILNIRKFFENPVETIDVWKNSKIKSKHFTAKMINKYFDKNERNSARKNLRHTLKLLQLNYISYLKKENLYEEVMQMEEKKSTNINNNENYDDDDEEIQIIENIDQSSKDNNAQLTSEPPCSRSSSISTTEREPTELHNSVVRQPTGEIITDNEDPVRAASPETASVSPPIRHNILKSSSPFISESANETEQEEFTSPYFGRPSLKTRAKQFEGVSSPIKNDQALSSTHDIMMPSPKPKRIYPSKKIPQLSSHVQSLSTDSMERQSSPNNTNIVISDTEQDSRLGVNSESKNTSGIVNRDDSDVNLIGSSLPNVAEKNHDNTQESNGNNDSLGKILQNVDKELNEKLVDIDDVAFSSPTRGIPRTSATSKGSNAQLLSNYGDENNQSQDSVWDEGRDNPILLEDEDP
- Ulp2–KIM interaction with Ctf3-2A in pulldown [6]: Ctf3-2A does not support the Ulp2–KIM interaction

B2: Ulp2: nuclear enzyme that removes SUMO chains from modified substrates; in pulldown represented by GST-Ulp2-KIM bait (protein, UniProt P40537 1-1034, looked up)
Ubiquitin-like-specific …: B1 chain
- pulldown of Ctf3 from yeast cell extract (Ctf3): Ctf3, but not Ctf3-2A, binds Ulp2
